In the library only some 1.8% were active in any assay of this set; here they are far more common.
M5 ag – human M5 muscarinic receptor agonists, primary screen, CHO-K1 cells, Fluo-8 calcium fluorescence | Muscarinic acetylcholine receptor M5 (Homo sapiens), P08912 | CHO-K1 hM5 cells; 0% DMSO wells, 100% maximal acetylcholine response | activation, % at 3 µM | 0.19% of 360,000 active;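 active = activation above the run's mean over test compounds plus 3 SD, cut at about 23% in these data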;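 note: signal is peak over basal fluorescence ratio across the kinetic read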
Target sequence (P08912 whole entry, looked up): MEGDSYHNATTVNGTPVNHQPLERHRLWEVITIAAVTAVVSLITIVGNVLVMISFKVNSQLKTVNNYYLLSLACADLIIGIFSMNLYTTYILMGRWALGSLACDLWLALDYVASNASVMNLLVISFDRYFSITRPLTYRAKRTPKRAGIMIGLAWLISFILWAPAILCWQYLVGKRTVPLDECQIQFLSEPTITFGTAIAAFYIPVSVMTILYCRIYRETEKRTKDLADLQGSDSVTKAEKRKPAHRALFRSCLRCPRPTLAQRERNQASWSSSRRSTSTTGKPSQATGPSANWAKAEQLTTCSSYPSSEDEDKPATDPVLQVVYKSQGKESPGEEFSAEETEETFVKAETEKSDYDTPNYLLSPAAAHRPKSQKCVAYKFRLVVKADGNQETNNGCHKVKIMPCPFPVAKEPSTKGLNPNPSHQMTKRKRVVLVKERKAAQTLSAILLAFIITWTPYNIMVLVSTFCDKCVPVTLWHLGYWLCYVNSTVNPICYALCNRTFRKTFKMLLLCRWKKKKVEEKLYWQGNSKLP
CHRM4 PAM – human M4 muscarinic receptor positive allosteric modulators, primary screen, CHO-K1 cells, Fluo-8 calcium fluorescence; Muscarinic acetylcholine receptor M4 (Homo sapiens), P08173; CHO-K1 hM4/Gqi5, ACh EC20; 0% = ACh EC20, 100% = maximal ACh; activation, % at 3 µM; 0.4% of 360,000 active; AID 624126, 2012;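 active = activation above its plate's cutoff, the mean activation of sample wells plus 3 SD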
M5 antag – human M5 muscarinic receptor antagonists, primary screen, CHO cells, Fluo-8 calcium fluorescence; CHO-hM5 cells, ACh EC80; AID 624040, 2012; 0.59% of 360,000 active; inhibition, % at 3 µM;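 active = inhibition above a per-plate cutoff, the mean of that plate's test compounds plus 3 SD, cut at about 27% in these data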;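 note: 0% = acetylcholine EC80 with DMSO and 100% = DMSO without agonist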
M4 ag – human M4 muscarinic receptor agonists, primary screen, CHO-K1 cells, Fluo-8 calcium fluorescence | Muscarinic acetylcholine receptor M4 (Homo sapiens), P08173 | CHO-K1 hM4/Gqi5; vehicle 0%, full acetylcholine response 100% | activation, % at 3 µM | 0.14% of 360,000 active;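 active = activation above the run mean over all test wells plus 3 SD, cut at about 32% in these data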;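 note: peak over basal fluorescence ratio per well then scaled between controls; 0% = DMSO wells and 100% = acetylcholine at EC100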
CHRM4 antagonist – human M4 muscarinic receptor antagonists, primary screen, CHO cells, Fluo-8 calcium fluorescence. Muscarinic acetylcholine receptor M4 (Homo sapiens), P08173. CHO-hM4 cells, ACh EC80. inhibition, % at 3 µM. 0.73% of 360,000 active. AID 624125, 2012;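 active = inhibition above its plate's cutoff, the mean inhibition of sample wells plus 3 SD, cut at about 27% in these data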;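 note: 0% = acetylcholine EC80 with DMSO and 100% = DMSO without agonist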
M5 PAM – human M5 muscarinic receptor positive allosteric modulators, primary screen, CHO-K1 cells, Fluo-8 calcium fluorescence. AID 624038, 2012. activation, % at 3 µM. 0.3% of 360,000 active. CHO-K1 hM5, ACh EC20 PAM; 0% = ACh EC20, 100% = ACh EC100. Muscarinic acetylcholine receptor M5 (Homo sapiens), P08912;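 active = activation above the run cutoff, the mean activation of all test compounds plus 3 SD, cut at about 18% in these data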
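Probe or stimulus: acetylcholine, EC20 level; Assay system: human M5 receptor in CHO-K1 cells; Schedule: compound preincubation 140 s before EC20 acetylcholine addition; Technique: intracellular calcium via Fluo-8 fluorescence; Dosing: single-point, 3 µM nominal; Read-out basis: percent activation from peak-over-basal fluorescence ratio, scaled EC20-to-EC100 acetylcholine; Repeats: one well per compound, no replicates.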
* marks the source's active call; other numbers are inactive results; ! = not active in a repeat.

`CCc1ccc(N2CC(O)(c3cccs3)[N+]3=C2SCCC3)cc1` (configuration not stated) gave M5 ag -13, CHRM4 PAM -27, M5 antag 33*, M4 ag 17, CHRM4 antagonist 24 and M5 PAM -33.
CCCCn1c(N)c(N(CCC(C)C)C(=O)C(C)N2C(=O)c3ccccc3C2=O)c(=O)[nH]c1=O (configuration not stated) was read as M5 ag -1, CHRM4 PAM 22*, M5 antag 4, M4 ag 0, CHRM4 antagonist -21 and M5 PAM 1.
`Cc1ccc(NC(=O)CC(=O)c2ccccc2)cc1C` gave M5 ag -3, CHRM4 PAM 3, M5 antag 13, M4 ag 0, CHRM4 antagonist -8 and M5 PAM -2.
For CC(C)CC(=O)N1CCN(C(=O)c2ccc(F)cc2)CC1 the results were M5 ag 2, CHRM4 PAM 2, M5 antag -6, M4 ag 1, CHRM4 antagonist 2 and M5 PAM -2.
`CC1(C)Cc2c(ccc3ccccc23)C(c2cc3ccccc3oc2=O)=N1` gave M5 ag 27*, CHRM4 PAM 6, M5 antag 14, M4 ag -3, CHRM4 antagonist 0 and M5 PAM 13.
For CCOC(=O)C1CCN(Cc2ccc(OCc3ccccc3)cc2)CC1 the results were M5 ag -19, CHRM4 PAM -16, M5 antag 19, M4 ag 3, CHRM4 antagonist 39* and M5 PAM -11.
Screening CCOC(=O)C1=C(COC(=O)CCNS(=O)(=O)c2ccc(C)c(C)c2)NC(=O)NC1C (configuration not stated) returned M5 ag 1, CHRM4 PAM 5, M5 antag 12, M4 ag 4, CHRM4 antagonist 0 and M5 PAM -3.
For COc1ccc(NC(=O)CCc2nnc3ccc(NCc4ccco4)nn23)cc1 the results were M5 ag 1, CHRM4 PAM 39*, M5 antag 14, M4 ag 18, CHRM4 antagonist 16 and M5 PAM 28*.
Screening CC(C)NS(=O)(=O)c1cccc2nsnc12 returned M5 ag 0, CHRM4 PAM 27*, M5 antag 3, M4 ag 2, CHRM4 antagonist 11 and M5 PAM 0.
Screening O=c1c2cccnc2n(-c2ccccc2)n1Cc1ccc(Cl)cc1 returned M5 ag -2, CHRM4 PAM 22*, M5 antag 3, M4 ag 0, CHRM4 antagonist -2 and M5 PAM -3.
Screening CN(c1ccccc1)S(=O)(=O)c1cccc(C(=O)NC2CCCCC2)c1 returned M5 ag -2, CHRM4 PAM 3, M5 antag -2, M4 ag 5, CHRM4 antagonist -4 and M5 PAM 1.
For CC(=O)OC(C[N+]1(C)CCCCCC1)c1ccccc1 (configuration not stated) the results were M5 ag -7, CHRM4 PAM -15, M5 antag 28*, M4 ag 0, CHRM4 antagonist 37* and M5 PAM -17.
O=C(NCc1cccc(F)c1)c1cccc2c1C(=O)c1ccc(N3CCCC3)cc1S2(=O)=O was read as M5 ag 35*, CHRM4 PAM -16, M5 antag 17, M4 ag 80*, CHRM4 antagonist 13 and M5 PAM -36.
Screening CCCn1c(-c2ccncc2)n[nH]c1=S returned M5 ag 1, CHRM4 PAM 7, M5 antag -1, M4 ag 2, CHRM4 antagonist -4 and M5 PAM 22*.
O=C(COc1cccnc1[N+](=O)[O-])Nc1ncc(Cl)cc1Cl was read as M5 ag 3, CHRM4 PAM 25*, M5 antag -1, M4 ag 2, CHRM4 antagonist -18 and M5 PAM 4.
`Cc1cc(C)n(-c2nnc(C)n2/N=C/c2ccccc2OCc2ccccc2Cl)n1` gave M5 ag -2, CHRM4 PAM 4, M5 antag 8, M4 ag -1, CHRM4 antagonist 2 and M5 PAM 0.
`CCOC(=O)C1=CN(Cc2cccc(-c3ccc(Cl)nc3)c2)S(=O)(=O)N(C)C1C` (configuration not stated) gave M5 ag -1, CHRM4 PAM -10, M5 antag 6, M4 ag 7, CHRM4 antagonist 2 and M5 PAM -7.
For CN(C)CCOC1c2ccccc2CSc2ccccc21 (configuration not stated) the results were M5 ag -19, CHRM4 PAM -16, M5 antag 99*, M4 ag 1, CHRM4 antagonist 98* and M5 PAM -28.
Screening COc1ccc(OC(C)C(=O)NC2CCCCCC2)cc1 (configuration not stated) returned M5 ag -7, CHRM4 PAM 7, M5 antag 8, M4 ag 0, CHRM4 antagonist -9 and M5 PAM 3.
`Cc1ccc(NC(=O)CSc2nnnn2-c2cccnc2)c(C)c1` gave M5 ag -2, CHRM4 PAM 6, M5 antag 9, M4 ag 1, CHRM4 antagonist -5 and M5 PAM -2.
Screening COc1ccc(C(=O)c2coc3ccc(OC(C)=O)cc23)cc1 returned M5 ag -4, CHRM4 PAM -7, M5 antag 29*, M4 ag 3, CHRM4 antagonist 5 and M5 PAM -10.
CCOc1ccccc1C(=O)NC(C(=O)Nc1cccc(S(N)(=O)=O)c1)C(C)C (configuration not stated) was read as M5 ag -4, CHRM4 PAM 7, M5 antag 4, M4 ag 1, CHRM4 antagonist 4 and M5 PAM 2.
O=C(NC1CC1)c1cccc(NC(=O)C2CCN(S(=O)(=O)c3ccccc3C(F)(F)F)CC2)c1 was read as M5 ag 5, CHRM4 PAM -4, M5 antag 7, M4 ag 3, CHRM4 antagonist -5 and M5 PAM -3.

Source: PubChem BioAssay
